The target of assay [1] is sea urchin NAADP receptor. The experiment in a line: Ca2+ release in sea urchin egg homogenates. As to conditions: compared to NAADP. It counts as biochemical.
In assay [2] the test system is sea urchin NAADP receptor. The experiment in a line: Sub-threshold receptor desensitization in sea urchin egg homogenates. It counts as biochemical. Conditions: compared to NAADP. The method, boiled down: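 Sea urchin egg homogenates were exposed to increasing sub-threshold concentrations of test compound or NAADP, and time-dependent desensitization was probed by subsequent addition of 1 μM NAADP. Ca2+ release was read as peak fluo-3 fluorescence. IC50 was derived from the concentration-response and compared with that of NAADP.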

The test system of a further assay is cultured human cells. Conditions: low concentrations, microinjected; cited from earlier work.
Assay [3] relates to NAADP 23–24 kDa binding protein(s). As to conditions: cited from earlier work.

The structures appear in SMILES notation. Where “and” joins values, the source holds several entries; their conditions need not be identical. Equal entries are not always repeated.

For the compound `C#Cc1nc2c(N)ncnc2n1[C@@H]1O[C@H](COP(=O)(O)OP(=O)(O)OC[C@H]2O[C@@H]([n+]3cccc(C(=O)[O-])c3)[C@H](O)[C@@H]2O)[C@@H](O)[C@H]1OP(=O)(O)O` [Compound 8, 8-Ethynyl-NAADP], in assay [1], the “EC50 relative to NAADP (fold greater / fold less potent as an agonist)” value was 89 fold and 90 fold. Moreover, in assay [2], the “decrease in desensitization potency relative to NAADP” value is 86 fold and 90 fold.

Consider `C#Cc1nc2c(N)ncnc2n1[C@@H]1O[C@H](COP(=O)(O)OP(=O)(O)OC[C@H]2O[C@@H]([n+]3cc(N=[N+]=[N-])cc(C(=O)[O-])c3)[C@H](O)[C@@H]2O)[C@@H](O)[C@H]1OP(=O)(O)O` [Compound 9, 5-N3-8-Ethynyl-NAADP], for which, in the assay on cultured human cells, the “Ca2+ release in cultured human cells” value is recorded as “elicit Ca^2+ release”. For the same compound, in assay [3], the “photolabeling of NAADP binding protein(s)” value is “specifically photolabel NAADP 23–24 kDa binding protein(s)”.

(Values after PMC7869823 (Bioorganic & medicinal chemistry, 2020).)
